Experimental data as given in ChEMBL document CHEMBL4342424, “A synthetic 2,3-diarylindole induces microtubule destabilization and G2/M cell cycle arrest in lung cancer cells” (Bioorg Med Chem Lett, 2020).
pIC50: −log10 of the molar value. Blank lines part the entries; values can stand above or below the compound they belong to. Calls of active or inactive are those of the source. The rule behind the calls is not given here.

Assays:
[1] = Drug uptake in cytoplasm of human A549 cells at 250 uM incubated for 3 hrs by Hoechst 33342 staining based confocal laser microscopic method; type: ADME, subcellular; settings: a549, 3 h
Method in brief: (§1)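 Live A549 cells were incubated for 3 h with the FITC-linked conjugate at 250 μM, then stained with Hoechst 33342 nuclear dye at 0.1 for 5 min. Live-cell confocal laser microscopy located the green signal in the cytoplasm or nucleus.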

A549 [2] = assay: Induction of cell cycle arrest in human A549 cells assessed as accumulation at G2/M phase at 200 uM incubated for 24 hrs by Muse cell analyzer based flow cytometry (reference value: 16.2%); type: functional
A549 [3] = assay: Antiproliferative activity against human A549 cells assessed as reduction in cell viability after 72 hrs by MTT assay; type: functional, cell-based; settings: A549, 72 h
[4] = Drug uptake in nucleus of human A549 cells at 250 uM incubated for 3 hrs by Hoechst 33342 staining based confocal laser microscopic method; type: ADME, subcellular; settings: a549, 3 h; method in brief: as §1
Tubulin (Sus scrofa) [5] = target: T1, Tubulin (Sus scrofa) (UniProt P02554+P02550); assay: Induction of porcine brain tubulin polymerization at 10 uM
Tubulin (Sus scrofa) [6] = target: T1, Tubulin (Sus scrofa); assay: Inhibition of porcine brain tubulin polymerization at 10 uM
A549 [7] = assay: Induction of cell cycle arrest in human A549 cells assessed as accumulation at S phase at 2.5 uM incubated for 24 hrs by Muse cell analyzer based flow cytometry (reference value: 8%); type: functional
A549 [8] = assay: Induction of cell cycle arrest in human A549 cells assessed as accumulation at G0/G1 phase at 2.5 uM incubated for 24 hrs by Muse cell analyzer based flow cytometry (reference value: 63.9%); type: functional
A549 [9] = assay: Induction of cell cycle arrest in human A549 cells assessed as accumulation at S phase at 5 uM incubated for 24 hrs by Muse cell analyzer based flow cytometry (reference value: 8%); type: functional
A549 [10] = assay: Induction of cell cycle arrest in human A549 cells assessed as increase in accumulation at G2/M phase incubated for 24 hrs by Muse cell analyzer based flow cytometry; type: functional
A549 [11] = assay: Induction of cell cycle arrest in human A549 cells assessed as accumulation at G2/M phase at 5 uM incubated for 24 hrs by Muse cell analyzer based flow cytometry (reference value: 22.3 to 24%); type: functional
A549 [12] = assay: Induction of cell cycle arrest in human A549 cells assessed as accumulation at G2/M phase at 2.5 uM incubated for 24 hrs by Muse cell analyzer based flow cytometry (reference value: 22.3 to 24%); type: functional
A549 [13] = assay: Induction of cell cycle arrest in human A549 cells assessed as accumulation at G0/G1 phase at 5 uM incubated for 24 hrs by Muse cell analyzer based flow cytometry (reference value: 63.9%); type: functional
A549 [14] = assay: Cytotoxicity against human A549 cells assessed as change in cell morphology incubated for 48 hrs; type: functional, cell-based

T1 sequence (P02550 whole entry, looked up): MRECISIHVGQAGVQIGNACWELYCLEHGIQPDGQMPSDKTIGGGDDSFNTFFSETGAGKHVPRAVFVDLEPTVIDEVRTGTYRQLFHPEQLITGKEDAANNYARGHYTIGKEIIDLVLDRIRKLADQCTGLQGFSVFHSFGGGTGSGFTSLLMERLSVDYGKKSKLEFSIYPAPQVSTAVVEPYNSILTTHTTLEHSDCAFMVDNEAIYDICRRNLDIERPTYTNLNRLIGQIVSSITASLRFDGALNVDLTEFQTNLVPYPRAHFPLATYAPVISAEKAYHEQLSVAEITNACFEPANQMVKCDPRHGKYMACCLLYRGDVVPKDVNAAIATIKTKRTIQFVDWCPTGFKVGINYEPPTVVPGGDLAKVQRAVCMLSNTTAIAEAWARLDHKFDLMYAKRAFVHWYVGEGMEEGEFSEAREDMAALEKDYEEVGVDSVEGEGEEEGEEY
T1 sequence (P02554 whole entry, looked up): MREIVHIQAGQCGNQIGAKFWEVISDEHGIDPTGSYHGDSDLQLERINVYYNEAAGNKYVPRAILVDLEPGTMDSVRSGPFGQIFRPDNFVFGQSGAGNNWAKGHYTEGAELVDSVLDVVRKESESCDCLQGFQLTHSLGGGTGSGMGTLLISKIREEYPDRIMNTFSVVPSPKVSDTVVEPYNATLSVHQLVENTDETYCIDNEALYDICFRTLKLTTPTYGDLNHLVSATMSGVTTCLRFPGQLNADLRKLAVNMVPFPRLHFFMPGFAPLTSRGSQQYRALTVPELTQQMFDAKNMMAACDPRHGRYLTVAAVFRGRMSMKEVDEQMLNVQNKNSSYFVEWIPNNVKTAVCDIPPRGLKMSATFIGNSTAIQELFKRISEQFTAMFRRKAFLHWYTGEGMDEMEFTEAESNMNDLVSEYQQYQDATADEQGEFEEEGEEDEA

- Drug uptake [1]: Active
- pIC50 (A549 [3]): 3.62
- Drug uptake [4]: Not Active
SMILES: O=C(OCCOCCOCCOCCOCCOCCNC(=S)Nc1ccc(-c2c3ccc(=O)cc-3oc3cc(O)ccc23)c(C(=O)O)c1)c1ccc(-c2c(-c3ccccc3)[nH]c3ccccc23)cc1
- Activity (A549 [2]): 53.3%

- Activity (Tubulin (Sus scrofa) [5]): Active
SMILES: CC(=O)O[C@H]1C(=O)[C@@]2(C)[C@H]([C@H](OC(=O)c3ccccc3)[C@]3(O)C[C@H](OC(=O)[C@H](O)[C@@H](NC(=O)c4ccccc4)c4ccccc4)C(C)=C1C3(C)C)[C@]1(OC(C)=O)CO[C@@H]1C[C@@H]2O

- pIC50 (A549 [3]): 4.51
SMILES: COC(=O)c1ccc(-c2c(-c3ccccc3)n(CCOCCOCCO)c3ccccc23)cc1

- inhibition (Tubulin (Sus scrofa) [6]): Active
SMILES: COC(=O)c1ccc(-c2c(-c3ccccc3)[nH]c3ccccc23)cc1
- Activity (A549 [7]): 9.5%
- Activity (A549 [8]): 40.9%
- Activity (A549 [9]): 7.5%
- Activity (A549 [10]): Dose-dependent effect
- Activity (A549 [11]): 70 - 71%
- Activity (A549 [12]): 41.4 - 42.8%
- Activity (A549 [13]): 10.2%

- pIC50 (A549 [3]): 4.38
SMILES: COC(=O)c1ccc(-c2c(-c3ccccc3)c3ccccc3n2CCOCCOCCO)cc1

- pIC50 (A549 [3]): 4.99
SMILES: O=C(OCCOCCOCCO)c1ccc(-c2c(-c3ccccc3)[nH]c3ccccc23)cc1
- Activity (A549 [14]): Active

- pIC50 (A549 [3]): 4.53
SMILES: O=C(OCCOCCOCCO)c1ccc(-c2[nH]c3ccccc3c2-c2ccccc2)cc1
